Activity calls are given as the source filed them. The rule behind the calls is not given here.
Key:
[1] = tested on: Human immunodeficiency virus 1; assay: Antiretroviral activity against HIV1 in human MT4 cells assessed as reduction in virus-induced cytopathogenicity by MTT assay; format: functional, organism-based; details: Human immunodeficiency virus 1, MT4
Summary of the method: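 MT-4 cells infected with HIV-1; MTT read-out of viability; EC50 taken as concentration giving 50% protection from virus-induced cytopathogenicity. Mean of three separate experiments, variation among triplicates under 10%.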

[2] = Cytotoxicity against human MT4 cells by MTT assay; format: cell-based
Summary of the method: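 Mock-infected MT-4 cells; viability by MTT method; CC50 taken as concentration reducing viability by 50%. Mean of three separate experiments, variation among triplicates under 10%.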

[3] = Selectivity index, ratio of CC50 for human MT4 cells to EC50 for HIV1; format: toxicity, cell-based; details: read-out: Ratio CC50/EC50
[4] = tested on: Human immunodeficiency virus 1; assay: Antiviral activity against HIV1 in human C8166 cells assessed as reduction of p24 antigen level; format: functional, organism-based; details: Human immunodeficiency virus 1, C8166
Summary of the method: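 C8166 cultures infected with HIV-1; p24 antigen levels measured; EC90 taken as dose lowering p24 by 90%.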

[5] = tested on: HIV-1 K103N/Y181C mutant (Human immunodeficiency virus 1); assay: Antiviral activity against HIV1 with reverse transcriptase K103N/Y181C mutation in human MT4 cells assessed as reduction of virus-induced cytopathogenicity by MTT assay; details: for EC50: Human immunodeficiency virus 1, MT4
[6] = tested on: HIV-1 Y181C mutant (Human immunodeficiency virus 1); assay: Antiviral activity against HIV1 with reverse transcriptase Y181C mutation in human MT4 cells assessed as reduction of virus-induced cytopathogenicity by MTT assay; details: Human immunodeficiency virus 1, MT4

Q: With `Fc1ccc(F)c(NC(=S)OCCc2ccccn2)c1` as the molecule, how does the EC50 [1] read?
A: The EC50 was 9 µM.

Q: What about the CC50 [2] of the same molecule?
A: The CC50 was greater than 100 µM.

Q: What about the selectivity ratio [3] of the same molecule?
A: Its selectivity ratio is greater than 11.

Q: With `O=[N+]([O-])c1cc(NC(=S)OCCc2ccccn2)ccc1Cl` as the molecule, how does the EC50 [1] read?
A: The EC50 was 0.1 µM.

Q: And the CC50 [2]?
A: Its CC50 is 41 µM.

Q: And the selectivity ratio [3]?
A: Its selectivity ratio is 410.

Q: Which results are given for `COc1ccc(NC(=S)OCCc2ccncc2)cc1`?
A: EC50 [1]: > 59 µM; CC50 [2]: 59 µM; selectivity ratio [3]: < 1

Q: For `CC(=O)c1ccc(NC(=S)OCCc2ccccn2)cc1`, which EC50 [1] is on record?
A: The EC50 was greater than 100 µM.

Q: And the CC50 [2]?
A: Its CC50 is no less than 100 µM.

Q: For `CC(C)c1ccc(NC(=S)OCCc2ccccn2)cc1`, which EC50 [1] is on record?
A: The EC50 was greater than 45 µM.

Q: And the CC50 [2]?
A: The CC50 was 45 µM.

Q: And the selectivity ratio [3]?
A: Its selectivity ratio is less than 1.

Q: With `N#Cc1ccc(NC(=S)OCCc2ccccn2)cc1` as the molecule, how does the EC50 [1] read?
A: The EC50 was 0.2 µM.

Q: And the CC50 [2]?
A: Its CC50 is 45 µM.

Q: And the selectivity ratio [3]?
A: Its selectivity ratio is 225.

Q: With `S=C(Nc1ccccc1Cl)OCCc1ccccn1` as the molecule, how does the EC50 [1] read?
A: The EC50 was 43 µM.

Q: What about the CC50 [2] of the same molecule?
A: Its CC50 is greater than 100 µM.

Q: What about the selectivity ratio [3] of the same molecule?
A: Its selectivity ratio is greater than 2.3.

Q: What does the source list for `S=C(Nc1ccc(Cl)cc1Cl)OCCc1ccccn1`?
A: EC50 [1]: 2.9 µM; CC50 [2]: > 100 µM; selectivity ratio [3]: > 34

Q: Which EC50 [1] does the source give for `COc1ccc(NC(=S)OCCc2ccccc2)cc1` here?
A: The EC50 was 17 µM.

Q: What about the selectivity ratio [3] of the same molecule?
A: The selectivity ratio was 2.1.

Q: What does the source list for `CN(C)c1ccc(NC(=S)OCCc2ccccn2)cc1`?
A: EC50 [1]: > 60 µM; CC50 [2]: 60 µM; selectivity ratio [3]: < 1

Q: What does the source list for `Fc1cc(F)cc(NC(=S)OCCc2ccccn2)c1`?
A: EC50 [1]: 9 µM; CC50 [2]: > 100 µM; selectivity ratio [3]: > 11

Q: What does the source list for `Cc1ccc(NC(=S)OCCc2ccccn2)cc1Cl`?
A: EC50 [1]: 0.7 µM; CC50 [2]: 59 µM; selectivity ratio [3]: 84

Q: Which EC90 [4] does the source give for `S=C(NCCc1ccccn1)Nc1ccc(Br)cn1` [TROVIRDINE] here?
A: The EC90 was 0.015 µM.

Q: What about the selectivity ratio [3] of the same molecule?
A: Its selectivity ratio is 3000.

Q: What does the source list for `S=C(Nc1cccc(Cl)c1)OCCc1ccccn1`?
A: EC50 [1]: 1.4 µM; CC50 [2]: 47 µM; selectivity ratio [3]: 34

Q: What does the source list for `Cc1ccc(NC(=S)OCCc2ccccc2)cc1`?
A: EC50 [1]: 4.3 µM; CC50 [2]: > 100 µM; selectivity ratio [3]: > 23

Q: Which results are given for `S=C(Nc1ccccc1)OCCc1cccs1`?
A: EC50 [1]: 14 µM; CC50 [2]: > 100 µM; selectivity ratio [3]: > 7.1

Q: Which EC50 [1] does the source give for `Cc1ccc(NC(=S)OCCc2ccncc2)cc1` here?
A: Its EC50 is 63 µM.

Q: And the CC50 [2]?
A: The CC50 was greater than 100 µM.

Q: What about the selectivity ratio [3] of the same molecule?
A: Its selectivity ratio is greater than 1.6.

Q: With `S=C(Nc1ccccc1)OCCc1ccccn1` as the molecule, how does the EC50 [1] read?
A: The EC50 was 7.4 µM.

Q: What about the CC50 [2] of the same molecule?
A: Its CC50 is greater than 100 µM.

Q: And the selectivity ratio [3]?
A: The selectivity ratio was greater than 14.

Q: With `Cc1ccccc1NC(=S)OCCc1ccccn1` as the molecule, how does the EC50 [1] read?
A: The EC50 was 69 µM.

Q: What about the CC50 [2] of the same molecule?
A: The CC50 was greater than 100 µM.

Q: What about the selectivity ratio [3] of the same molecule?
A: The selectivity ratio was greater than 1.4.

Q: With `Cc1cccc(NC(=S)OCCc2ccccn2)c1` as the molecule, how does the EC50 [1] read?
A: Its EC50 is 7.7 µM.

Q: And the CC50 [2]?
A: The CC50 was greater than 100 µM.

Q: And the selectivity ratio [3]?
A: Its selectivity ratio is greater than 13.

Q: For `Fc1ccc(NC(=S)OCCc2ccccn2)cc1`, which EC50 [1] is on record?
A: The EC50 was 1.2 µM.

Q: What about the CC50 [2] of the same molecule?
A: The CC50 was greater than 100 µM.

Q: And the selectivity ratio [3]?
A: Its selectivity ratio is greater than 83.

Q: Which EC50 [1] does the source give for `O=[N+]([O-])c1cccc(NC(=S)OCCc2ccccn2)c1` here?
A: The EC50 was 1.6 µM.

Q: And the EC50 [5]?
A: Its EC50 is 91 µM.

Q: And the CC50 [2]?
A: The CC50 was 100 µM.

Q: What about the EC50 [6] of the same molecule?
A: The EC50 was 87 µM.

Q: And the selectivity ratio [3]?
A: The selectivity ratio was 63.

Q: Which EC50 [1] does the source give for `FC(F)(F)c1cc(NC(=S)OCCc2ccccn2)ccc1Cl` here?
A: Its EC50 is 5.5 µM.

Q: And the CC50 [2]?
A: Its CC50 is 42 µM.

Q: What about the selectivity ratio [3] of the same molecule?
A: The selectivity ratio was 7.6.

Q: For `S=C(Nc1ccccc1)OCCc1ccccc1`, which EC50 [1] is on record?
A: Its EC50 is 6 µM.

Q: What about the selectivity ratio [3] of the same molecule?
A: Its selectivity ratio is 17.

Q: Which results are given for `S=C(Nc1ccc(Cl)cc1)OCCc1ccncc1`?
A: EC50 [1]: > 70 µM; CC50 [2]: 70 µM; selectivity ratio [3]: < 1

Q: Which EC50 [1] does the source give for `COc1ccc(NC(=S)OCCc2ccccn2)cc1` here?
A: The EC50 was 5.6 µM.

Q: What about the CC50 [2] of the same molecule?
A: The CC50 was 48 µM.

Q: And the selectivity ratio [3]?
A: Its selectivity ratio is 8.6.

Q: For `O=[N+]([O-])c1ccc(NC(=S)OCCc2ccncc2)cc1`, which EC50 [1] is on record?
A: The EC50 was greater than 100 µM.

Q: And the CC50 [2]?
A: The CC50 was greater than 100 µM.

Q: With `Fc1cccc(NC(=S)OCCc2ccccn2)c1` as the molecule, how does the EC50 [1] read?
A: The EC50 was 1.1 µM.

Q: And the CC50 [2]?
A: Its CC50 is no less than 100 µM.

Q: And the selectivity ratio [3]?
A: Its selectivity ratio is no less than 91.

Q: For `Cc1ccc(NC(=S)OCCc2ccccn2)cc1`, which EC50 [1] is on record?
A: The EC50 was 1.7 µM.

Q: And the CC50 [2]?
A: Its CC50 is 75 µM.

Q: And the selectivity ratio [3]?
A: The selectivity ratio was 44.

Q: Which EC50 [1] does the source give for `Fc1cccc(F)c1NC(=S)OCCc1ccccn1` here?
A: Its EC50 is 38 µM.

Q: And the CC50 [2]?
A: Its CC50 is greater than 100 µM.

Q: And the selectivity ratio [3]?
A: The selectivity ratio was greater than 2.6.

Q: Which results are given for `S=C(Nc1ccc(Cl)cc1)OCCc1ccccc1`?
A: EC50 [1]: 0.5 µM; CC50 [2]: > 100 µM; selectivity ratio [3]: > 200

Q: What does the source list for `S=C(Nc1ccc(Cl)cc1)OCCc1ccccn1`?
A: EC50 [1]: 0.1 µM; CC50 [2]: 52 µM; selectivity ratio [3]: 520

Q: For `CCc1ccc(NC(=S)OCCc2ccccn2)cc1`, which EC50 [1] is on record?
A: The EC50 was 10 µM.

Q: What about the CC50 [2] of the same molecule?
A: Its CC50 is 44 µM.

Q: What about the selectivity ratio [3] of the same molecule?
A: Its selectivity ratio is 4.4.

Q: For `O=[N+]([O-])c1ccc(NC(=S)OCCc2ccccn2)cc1`, which EC50 [1] is on record?
A: Its EC50 is 0.7 µM.

Q: And the CC50 [2]?
A: The CC50 was greater than 100 µM.

Q: What about the EC90 [4] of the same molecule?
A: Its EC90 is 0.8 µM.

Q: What about the selectivity ratio [3] of the same molecule?
A: The selectivity ratio was greater than 143.

Q: With `S=C(Nc1ccc(Br)cc1)OCCc1ccccn1` as the molecule, how does the EC50 [1] read?
A: Its EC50 is 0.2 µM.

Q: And the Activity [5]?
A: The Activity was “inactive”.

Q: And the CC50 [2]?
A: Its CC50 is 37 µM.

Q: And the EC50 [6]?
A: Its EC50 is 20 µM.

Q: And the selectivity ratio [3]?
A: The selectivity ratio was 185.

Q: For `FC(F)(F)c1ccc(NC(=S)OCCc2ccccn2)cc1`, which EC50 [1] is on record?
A: The EC50 was 13 µM.

Q: And the CC50 [2]?
A: The CC50 was 50 µM.

Q: And the selectivity ratio [3]?
A: Its selectivity ratio is 3.8.

Q: For `O=[N+]([O-])c1ccc(NC(=S)OCCc2ccccc2)cc1`, which EC50 [1] is on record?
A: The EC50 was 0.9 µM.

Q: And the CC50 [2]?
A: The CC50 was greater than 100 µM.

Q: And the selectivity ratio [3]?
A: Its selectivity ratio is greater than 111.

Q: With `S=C(Nc1ccc(I)cc1)OCCc1ccccn1` as the molecule, how does the EC50 [1] read?
A: The EC50 was 0.5 µM.

Q: What about the CC50 [2] of the same molecule?
A: Its CC50 is 34 µM.

Q: What about the selectivity ratio [3] of the same molecule?
A: Its selectivity ratio is 68.

Q: What does the source list for `S=C(Nc1ccc(Cl)c(Cl)c1)OCCc1ccccn1`?
A: EC50 [1]: 0.2 µM; CC50 [2]: 40 µM; selectivity ratio [3]: 200

Q: Which EC50 [5] does the source give for `O=C1Nc2ccc(Cl)cc2[C@@](C#CC2CC2)(C(F)(F)F)O1` [EFAVIRENZ] here?
A: Its EC50 is 0.04 µM.

Q: And the EC50 [6]?
A: Its EC50 is 0.01 µM.

Reference: ChEMBL document CHEMBL1156535, “Thiocarbamates as non-nucleoside HIV-1 reverse transcriptase inhibitors. Part 1: Parallel synthesis, molecular modelling and structure-activity relationship studies on O-[2-(hetero)arylethyl]-N-phenylthiocarbamates” (Bioorg Med Chem, 2008)
